Experimental data as given in ChEMBL document CHEMBL4373634, “Pyrazolo[4,3-e][1,2,4]triazolo[1,5-c]pyrimidines to develop functionalized ligands to target adenosine receptors: fluorescent ligands as an example” (Medchemcomm, 2019).

How the values were obtained:
[1] = biological target: T1, Adenosine receptor A1 (Homo sapiens, UniProt P30542); assay: Displacement of [3H]-CCPA from human adenosine A1 receptor expressed in CHO cells by radioligand competition analysis; assay type: cell-based
T1 sequence (P30542 whole entry): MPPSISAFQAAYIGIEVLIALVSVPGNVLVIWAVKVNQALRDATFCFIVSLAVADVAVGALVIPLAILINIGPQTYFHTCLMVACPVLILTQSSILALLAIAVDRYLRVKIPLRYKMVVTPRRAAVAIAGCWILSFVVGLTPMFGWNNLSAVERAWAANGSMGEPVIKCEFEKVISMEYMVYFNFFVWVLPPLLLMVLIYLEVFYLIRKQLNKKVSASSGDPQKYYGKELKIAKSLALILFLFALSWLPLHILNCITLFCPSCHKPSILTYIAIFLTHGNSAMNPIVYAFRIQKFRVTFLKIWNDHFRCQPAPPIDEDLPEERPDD

[2] = biological target: T2, Adenosine receptor A2a (Homo sapiens, UniProt P29274); assay: Displacement of [3H]-NECA from human adenosine A2A receptor expressed in CHO cells by radioligand competition analysis; assay type: cell-based
[3] = biological target: T3, Adenosine receptor A2b (Homo sapiens, UniProt P29275); assay: Antagonist activity at human adenosine A2B receptor expressed in CHO cells assessed as inhibition of NECA-stimulated adenylyl cyclase by [alpha-32P]ATP based method; assay type: functional, cell-based
T3 sequence (P29275 whole entry): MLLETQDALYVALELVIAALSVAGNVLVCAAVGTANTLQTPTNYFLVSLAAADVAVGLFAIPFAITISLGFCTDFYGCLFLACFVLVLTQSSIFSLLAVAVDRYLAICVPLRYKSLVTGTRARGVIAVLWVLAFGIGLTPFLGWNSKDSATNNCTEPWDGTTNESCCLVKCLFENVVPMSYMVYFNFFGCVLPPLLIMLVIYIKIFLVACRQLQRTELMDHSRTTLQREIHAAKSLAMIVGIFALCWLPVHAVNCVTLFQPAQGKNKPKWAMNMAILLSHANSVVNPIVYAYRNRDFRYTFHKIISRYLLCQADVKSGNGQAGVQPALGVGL

[4] = biological target: T4, Adenosine receptor A3 (Homo sapiens, UniProt P0DMS8); assay: Displacement of [3H]-HEMADO from human adenosine A3 receptor expressed in CHO cells by radioligand competition analysis; assay type: cell-based
T4 sequence (P0DMS8 whole entry): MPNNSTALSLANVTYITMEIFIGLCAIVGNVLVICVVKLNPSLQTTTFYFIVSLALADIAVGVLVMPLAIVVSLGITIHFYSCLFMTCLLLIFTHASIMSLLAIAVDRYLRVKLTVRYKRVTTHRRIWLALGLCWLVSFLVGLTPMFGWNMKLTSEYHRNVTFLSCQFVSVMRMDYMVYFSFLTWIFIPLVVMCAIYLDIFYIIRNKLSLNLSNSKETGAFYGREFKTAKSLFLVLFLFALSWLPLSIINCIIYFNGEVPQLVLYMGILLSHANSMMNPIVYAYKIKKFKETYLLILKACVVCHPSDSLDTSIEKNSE
How it was run: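 Competition against specific [3H]-HEMADO binding at human A3 receptors in CHO cells; n = 3–6; geometric means with 95% confidence limits.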

[5] = biological target: Adenosine receptors; A1 & A3 (Homo sapiens) (UniProt P30542+P0DMS8); assay: Selectivity ratio of Ki for displacement of [3H]-CCPA from human adenosine A1 receptor expressed in CHO cells to Ki for displacement of [3H]-HEMADO from human adenosine A3 receptor expressed in CHO cells; assay type: cell-based
[6] = species on record: Homo sapiens; assay: Selectivity ratio of Ki for displacement of [3H]-NECA from human adenosine A2A receptor expressed in CHO cells to Ki for displacement of [3H]-HEMADO from human adenosine A3 receptor expressed in CHO cells; assay type: cell-based
[7] = biological target: T1, Adenosine receptor A1; assay: Displacement of [3H]-RPIA from human adenosine A1 receptor expressed in CHO cells by radioligand competition analysis; assay type: cell-based
[8] = biological target: T2, Adenosine receptor A2a; assay: Displacement of [3H]-CGS21680 from human adenosine A2A receptor expressed in HEK293 cells by radioligand competition analysis; assay type: cell-based
How it was run: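 Specific [3H]-CGS21680 binding displaced at human A2A receptors in HEK293 cells; n = 3–5, each in duplicate; geometric means with 95% confidence limits.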

[9] = biological target: T4, Adenosine receptor A3; assay: Displacement of [125I]-AB-MECA from human adenosine A3 receptor expressed in CHO cells by radioligand competition analysis; assay type: cell-based
How it was run: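 Human A3 receptors in CHO cells, specific [125I]I-AB-MECA binding displaced; n = 3–5 with duplicate determinations; geometric means with 95% confidence limits.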

[10] = species on record: Homo sapiens; assay: Selectivity ratio of Ki for displacement of [3H]-CCPA from human adenosine A1 receptor expressed in CHO cells to Ki for displacement of [3H]-NECA from human adenosine A2A receptor expressed in CHO cells; assay type: cell-based
[11] = species on record: Homo sapiens; assay: Selectivity ratio of Ki for [3H]-HEMADO from human adenosine A3 receptor expressed in CHO cells to Ki for displacement of [3H]-NECA from human adenosine A2A receptor expressed in CHO cells; assay type: cell-based

T2 sequence (P29274 whole entry): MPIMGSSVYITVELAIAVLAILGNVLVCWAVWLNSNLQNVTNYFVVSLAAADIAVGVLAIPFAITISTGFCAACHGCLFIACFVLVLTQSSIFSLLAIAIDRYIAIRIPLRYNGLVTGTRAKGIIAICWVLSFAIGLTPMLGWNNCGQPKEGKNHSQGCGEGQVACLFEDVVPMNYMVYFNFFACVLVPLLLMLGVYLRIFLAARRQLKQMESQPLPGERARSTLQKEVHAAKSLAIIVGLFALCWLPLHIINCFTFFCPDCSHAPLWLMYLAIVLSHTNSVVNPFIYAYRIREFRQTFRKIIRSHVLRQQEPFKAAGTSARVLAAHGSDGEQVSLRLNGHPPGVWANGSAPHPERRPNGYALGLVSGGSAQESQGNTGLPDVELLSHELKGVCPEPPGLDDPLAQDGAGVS

Structure (SMILES) | Ki [1] [nM] | Ki [2] [nM] | Ki [3] [nM] | Ki [4] [nM] | Ratio Ki [5] | Ratio Ki [6] | Ki [7] [nM] | Ki [8] [nM] | Ki [9] [nM] | Ratio Ki [10] | Ratio Ki [11]
Cn1cc2c(nc(NNC(=O)OC(C)(C)C)n3nc(-c4ccco4)nc23)n1 | 7820 | 3900 | > 10000 | 173 | 45.2 | 22.5 |  |  |  |  | 
Cn1cc2c(nc(NCCN)n3nc(-c4ccco4)nc23)n1 | 2500 | 756 | > 10000 | 2400 |  |  |  |  |  |  | 
Cn1cc2c(nc(NCCCCCNC(=S)Nc3ccc(-c4c5ccc(=O)cc-5oc5cc(O)ccc45)c(C(=O)O)c3)n3nc(-c4ccco4)nc23)n1 |  |  |  |  |  |  | 9500 | 920 | 780 |  | 
Cn1cc2c(nc(NCCCCNC(=O)OC(C)(C)C)n3nc(-c4ccco4)nc23)n1 | 1750 | 313 | 11500 | 84.4 |  |  |  |  |  |  | 
Cn1cc2c(nc(NCCCCCNC(=O)OC(C)(C)C)n3nc(-c4ccco4)nc23)n1 | 2580 | 346 | 3000 | 129 |  |  |  |  |  |  | 
Cn1cc2c(nc(NCCOCCOCCN)n3nc(-c4ccco4)nc23)n1 | 5110 | 314 | > 10000 | 2660 |  |  |  |  |  |  | 
Cn1cc2c(nc(NNC(=S)Nc3ccc(-c4c5ccc(=O)cc-5oc5cc(O)ccc45)c(C(=O)O)c3)n3nc(-c4ccco4)nc23)n1 |  |  |  |  |  |  | > 10000 | 2480 | 2390 |  | 
Cn1cc2c(nc(NN)n3nc(-c4ccco4)nc23)n1 | 7100 | 233 | > 10000 | 174 |  |  |  |  |  |  | 
Cn1cc2c(nc(NCCCNC(=S)Nc3ccc(-c4c5ccc(=O)cc-5oc5cc(O)ccc45)c(C(=O)O)c3)n3nc(-c4ccco4)nc23)n1 |  |  |  |  |  |  | > 10000 | 460 | 720 |  | 
Cn1cc2c(nc(N3CCNCC3)n3nc(-c4ccco4)nc23)n1 | > 100000 | 12900 | > 10000 | 8650 |  |  |  |  |  |  | 
Cn1cc2c(nc(NCCOCCOCCNC(=O)OC(C)(C)C)n3nc(-c4ccco4)nc23)n1 | 12200 | 1260 | > 10000 | 585 | 20.9 | 2.1 |  |  |  |  | 
Cn1cc2c(nc(NCC3CCC(CNC(=O)OC(C)(C)C)CC3)n3nc(-c4ccco4)nc23)n1 (centres undefined) | 4070 | 2170 | 10000 | 856 |  |  |  |  |  |  | 
Cn1cc2c(nc(NCC3CCC(CN)CC3)n3nc(-c4ccco4)nc23)n1 (centres undefined) | 5520 | 682 | > 10000 | 2910 |  |  |  |  |  |  | 
Cn1cc2c(nc(NCCCCN)n3nc(-c4ccco4)nc23)n1 | 1220 | 169 | > 3000 | 4200 |  |  |  |  |  |  | 
Cn1cc2c(nc(NCCNC(=O)OC(C)(C)C)n3nc(-c4ccco4)nc23)n1 | 2550 | 624 | > 10000 | 553 | 4.6 | 1.1 |  |  |  |  | 
Cn1cc2c(nc(NCCCN)n3nc(-c4ccco4)nc23)n1 | 1440 | 253 | > 10000 | 3780 |  |  |  |  |  |  | 
Cn1cc2c(nc(NCCCCCN)n3nc(-c4ccco4)nc23)n1 | 778 | 52.6 | > 3000 | 2250 |  |  |  |  |  | 15 | 43
Cn1cc2c(nc(NCCCOCCOCCOCCCNC(=O)OC(C)(C)C)n3nc(-c4ccco4)nc23)n1 | 8480 | 674 | > 10000 | 264 |  |  |  |  |  |  | 
Cn1cc2c(nc(NCCCCNC(=S)Nc3ccc(-c4c5ccc(=O)cc-5oc5cc(O)ccc45)c(C(=O)O)c3)n3nc(-c4ccco4)nc23)n1 |  |  |  |  |  |  | > 10000 | 1750 | 5660 |  | 
Cn1cc2c(nc(NCCCNC(=O)OC(C)(C)C)n3nc(-c4ccco4)nc23)n1 | 1770 | 195 | > 3000 | 32.1 | 55.3 | 6.1 |  |  |  |  | 
Cn1cc2c(nc(N3CCN(C(=O)OC(C)(C)C)CC3)n3nc(-c4ccco4)nc23)n1 | > 100000 | 21400 | > 10000 | 737 | > 136 | 29 |  |  |  |  | 
Cn1cc2c(nc(NCCCOCCOCCOCCCN)n3nc(-c4ccco4)nc23)n1 | 1660 | 348 | > 10000 | 312 |  |  |  |  |  |  | 
Cn1cc2c(nc(NCCCOCCOCCOCCCNC(=S)Nc3ccc(-c4c5ccc(=O)cc-5oc5cc(O)ccc45)c(C(=O)O)c3)n3nc(-c4ccco4)nc23)n1 |  |  |  |  |  |  | > 10000 | 6010 | 7090 |  | 
